Data published in ChEMBL document CHEMBL3792361, “Design and Synthesis of Benzimidazoles As Novel Corticotropin-Releasing Factor 1 Receptor Antagonists” (J Med Chem, 2016).
≈ marks a conversion by molar mass, not a printed value. Calls of active or inactive are those of the source. No cut-off for these calls is given here.

Assays:
[1] = target: T1, Corticotropin-releasing factor receptor 1 (Homo sapiens, UniProt P34998); assay: Displacement of [125I]-CRF from human CRF1 receptor expressed in CHO cellular membrane fraction after 1.5 hrs by liquid scintillation counting method; type: cell-based
T1 sequence (P34998 whole entry): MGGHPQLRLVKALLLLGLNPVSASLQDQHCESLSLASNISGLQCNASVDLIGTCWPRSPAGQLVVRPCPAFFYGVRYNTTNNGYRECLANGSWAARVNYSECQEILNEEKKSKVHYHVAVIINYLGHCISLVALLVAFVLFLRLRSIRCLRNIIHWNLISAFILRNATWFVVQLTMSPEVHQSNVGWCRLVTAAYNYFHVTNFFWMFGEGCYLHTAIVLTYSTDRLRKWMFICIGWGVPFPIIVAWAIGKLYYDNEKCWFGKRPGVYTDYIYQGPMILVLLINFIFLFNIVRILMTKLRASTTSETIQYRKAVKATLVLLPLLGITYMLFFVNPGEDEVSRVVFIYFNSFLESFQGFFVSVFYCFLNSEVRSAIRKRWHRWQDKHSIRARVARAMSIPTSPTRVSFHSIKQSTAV

[2] = Cytotoxicity against human HepG2 cells assessed as rate of ATP content at 30 uM after 1 day by ATPLite-M assay relative to control; type: cell-based; settings: read-out: Activity
[3] = Octanol-water partition co-efficient, log D of the compound at pH 7.4 by HPLC analysis; type: physicochemical
[4] = system: Mus musculus; assay: Ex vivo inhibition of [125I]-CRF binding to CRF1 receptor in mouse pituitary gland at 20 mg/kg, po after 1 hr by gamma scintillation counting method; type: functional
Outline: (§1)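 Compound suspended in 0.5% methyl cellulose in water and dosed orally (10 mL/kg), 5 mice/group. Incubated with 100 pM ovine 125I-CRF at rt for 2 h, then GF/C filtration.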

[5] = system: Mus musculus; assay: Ex vivo inhibition of [125I]-CRF binding to CRF1 receptor in mouse olfactory bulb at 20 mg/kg, po after 1 hr by gamma scintillation counting method; type: functional; outline: as §1
[6] = system: Mus musculus; assay: Ex vivo inhibition of [125I]-CRF binding to CRF1 receptor in mouse frontal cortex at 20 mg/kg, po after 1 hr by gamma scintillation counting method; type: functional; outline: as §1
[7] = Solubility of the compound in pH 6.8 phosphate buffer with bile acid by HPLC analysis; type: physicochemical
Outline: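 DMSO stock of compound added to pH 6.8 phosphate buffer containing bile acid. After incubation, precipitate removed by filter-plate filtration; dissolved compound in filtrate quantified by HPLC.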

[8] = target: T2, Corticotropin-releasing factor receptor 2 (Homo sapiens) (UniProt Q13324); assay: Binding affinity to human CRF2alpha receptor up to 10 uM
T2 sequence (whole entry): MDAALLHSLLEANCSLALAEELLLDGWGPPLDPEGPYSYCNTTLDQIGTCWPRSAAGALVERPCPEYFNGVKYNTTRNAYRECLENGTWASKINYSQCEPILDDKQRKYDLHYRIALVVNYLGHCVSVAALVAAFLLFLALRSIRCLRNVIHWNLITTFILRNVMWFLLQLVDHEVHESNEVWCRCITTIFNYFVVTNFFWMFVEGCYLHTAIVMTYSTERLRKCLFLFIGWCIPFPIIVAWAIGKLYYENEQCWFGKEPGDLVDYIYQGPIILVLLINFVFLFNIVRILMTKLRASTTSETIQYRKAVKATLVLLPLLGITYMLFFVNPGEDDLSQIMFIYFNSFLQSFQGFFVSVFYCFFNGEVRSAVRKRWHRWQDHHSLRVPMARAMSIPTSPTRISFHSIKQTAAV

[9] = system: Mus musculus; assay: Suppression of stress-induced activation of hypothalamus-pituitary-adrenocortical axis in mouse assessed as reduction of plasma ATCH level at 60 mg/kg, po after 1 hr by immunoradiometric assay; type: functional, organism-based
Outline: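 Mice dosed orally with compound suspended in 0.5% methyl cellulose (10 mL/kg) 1 h before test. PBS given icv (5 µL/mouse); blood taken by decapitation 0.5 h later. Plasma separated by centrifugation at 4°C; ACTH measured by immunoradiometric assay. Mean ± SEM, n = 10, Dunnett's test vs vehicle.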

[10] = system: Mus musculus; assay: Ex vivo inhibition of [125I]-CRF binding to CRF1 receptor in mouse pituitary gland at 60 mg/kg, po after 1 hr by gamma scintillation counting method; type: functional; outline: as §1
[11] = system: Mus musculus; assay: Ex vivo inhibition of [125I]-CRF binding to CRF1 receptor in mouse olfactory bulb at 60 mg/kg, po after 1 hr by gamma scintillation counting method; type: functional; outline: as §1
[12] = target: T2, Corticotropin-releasing factor receptor 2 (Homo sapiens); assay: Binding affinity to human CRF2beta receptor up to 10 uM
[13] = system: Mus musculus; assay: Ex vivo inhibition of [125I]-CRF binding to CRF1 receptor in mouse frontal cortex at 60 mg/kg, po after 1 hr by gamma scintillation counting method; type: functional; outline: as §1

| Structure (SMILES) | IC50 [1] | viability at 24 h, 30 µM [2] | other results |
| --- | --- | --- | --- |
| CCN(CC)c1ccc(Cl)c2nc(Nc3c(C)cc(Cl)cc3OC)n(C)c12 | – | 76% | – |
| CCN(CC)c1ccc(C#N)c2nc(Nc3c(C)cc(Cl)cc3OC)n(C)c12 | 13 nM | 81% | – |
| CCCN(CCC)c1cc(C)nc2c(-c3cnc(N(C)C)cc3C)c(C)nn12 | – | 51% | inhibition in vivo at 20 mg/kg [4]: 98%; inhibition in vivo at 20 mg/kg [5]: 95%; inhibition in vivo at 20 mg/kg [6]: 96% |
| CCCN(CCC)c1cccc2nc(Nc3c(C)cc(C)cc3C)[nH]c12 | 2500 nM | 41% | – |
| CCCN(CCC)c1cccc2nc(Nc3c(C)cc(Cl)cc3OC)n(C)c12 | 14 nM | – | – |
| CCCN(CCC)c1cccc2nc(Nc3ccc(C)cc3C)n(C)c12 | 84 nM | 79% | – |
| CCCN(CCC)c1cccc2nc(Nc3c(C)cc(C)cc3C)n(C(C)C)c12 | 97 nM | 10% | logD [3]: 5.9 |
| CCCCN(CCCC)c1cccc2nc(Nc3c(C)cc(Br)cc3OC)n(C)c12 | 14 nM | 90% | – |
| CCCN(CCC)c1ccc(Cl)c2nc(Nc3c(C)cc(Cl)cc3OC)n(C)c12 | – | – | solubility [7]: 33 µg/mL (≈ 75.8 µM); Activity [8]: inactive; Activity [9]: Active; inhibition in vivo at 60 mg/kg [10]: 101%; inhibition in vivo at 60 mg/kg [11]: 83%; Activity [12]: inactive; inhibition in vivo at 60 mg/kg [13]: 86% |
| CCCN(CCC)c1cccc2nc(Nc3c(C)cccc3C)n(C)c12 | 140 nM | 72% | – |
| CCCN(CCC)c1cccc2nc(Nc3c(C)cc(Br)cc3OC)n(C)c12 | 12 nM | 82% | logD [3]: 5.39 |

Continued, in another order:

| IC50 [1] | Structure (SMILES) | viability at 24 h, 30 µM [2] | other results |
| --- | --- | --- | --- |
| 7.6 nM | CCN(CC)c1ccc(C)c2nc(Nc3c(C)cc(Cl)cc3OC)n(C)c12 | 72% | – |
| 65 nM | COCCN(CCOC)c1cccc2nc(Nc3c(C)cc(Br)cc3OC)n(C)c12 | 92% | – |
| 990 nM | CCCN(CCC)c1cccc2nc(Nc3c(C)cc(C)cc3C)oc12 | 65% | – |
| > 10000 nM | CCCN(CCC)c1c(Cl)ccc2nc(Nc3c(C)cc(Cl)cc3OC)n(C)c12 | 86% | – |
| 14 nM | CCCN(CCC)c1ccc(C#N)c2nc(Nc3c(C)cc(Cl)cc3OC)n(C)c12 | 83% | – |
| 2200 nM | CCCN(CCC)c1cccc2nc(Nc3c(C)cc(C)cc3C)n(-c3ccccc3)c12 | 32% | logD [3]: 6.31 |
| > 10000 nM | CCN(CC)c1ccc(-c2ccccc2)c2nc(Nc3c(C)cc(Cl)cc3OC)n(C)c12 | 92% | – |
| 13 nM | CCN(CC)c1ccc(OC)c2nc(Nc3c(C)cc(Cl)cc3OC)n(C)c12 | 5% | – |
| 15 nM | CCCN(CCC)c1cccc2nc(Nc3c(C)cc(C)cc3C)n(C)c12 | 89% | logD [3]: 5.23 |
| 11 nM | CCN(c1cccc2nc(Nc3c(C)cc(Br)cc3OC)n(C)c12)C(C)C | 87% | – |
| 77 nM | CCCN(CCC)c1cccc2nc(Nc3c(C)cc(C)cc3C)sc12 | 75% | – |
| 13 nM | CCN(CC)c1cccc2nc(Nc3c(C)cc(Br)cc3OC)n(C)c12 | 93% | – |
| 22 nM | CCCN(CCC)c1cccc2nc(Nc3c(C)cc(Cl)cc3C(C)C)n(C)c12 | 28% | logD [3]: 5.96 |
| 170 nM | CCCN(CCC)c1c(Cl)cc(Cl)c2nc(Nc3c(C)cc(Cl)cc3OC)n(C)c12 | 72% | – |
